Reference: ChEMBL document CHEMBL1126176, “Synthetic modification of a novel microbial ionophore: exploration of anticoccidial structure-activity relationships” (J Med Chem, 1992)

How the values were obtained:
Gallus gallus [1] = organism: Gallus gallus; test: Minimum concentration of the compound(ppm) in feed which provides control of Eimeria tenella lesions equivalent to noninfected, nonmedicated birds; type: functional
In short: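 Drug is given continuously in feed to E. tenella-infected birds from 1 day before infection. Birds are killed 6 days after infection and lesions are scored. The value is the lowest feed level (ppm) giving lesion control equal to noninfected, nonmedicated birds.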

Gallus gallus [2] = organism: Gallus gallus; test: In vitro concentration of compound to inhibit growth of Eimeria tenella by 50% […]; type: functional, organism-based
In short: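 E. tenella grown in vitro with drug. Growth is compared with nonmedicated controls. The value is the drug concentration (ppm) that inhibits growth by 50%.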

Compound | MEC (Gallus gallus [1]) [p.p.m.] | IC50 (Gallus gallus [2]) [p.p.m.]
CO[C@@H]1[C@@H](O[C@H]2CC[C@H](OC)[C@@H](C)O2)[C@H](C)[C@@](O)(CC(=O)[O-])O[C@H]1[C@H](C)[C@H]1O[C@@]2(CC[C@@](C)([C@H]3CC[C@@](C)([C@@H]4O[C@@H]([C@H]5O[C@](C)(OC)[C@H](C)C[C@@H]5C)C[C@@H]4O[C@H]4CC[C@H](OC)[C@@H](C)O4)O3)O2)C[C@H](O)[C@H]1C.[Na+] | 50 | 0.02
CO[C@@H]1[C@@H](O[C@H]2CC[C@H](OC)[C@@H](C)O2)[C@H](C)[C@](CC(=O)[O-])(OC)O[C@H]1[C@H](C)[C@H]1O[C@@]2(CC[C@@](C)([C@H]3CC[C@@](C)([C@@H]4O[C@@H]([C@H]5O[C@](C)(O)[C@H](C)C[C@@H]5C)C[C@@H]4O[C@H]4CC[C@H](OC)[C@@H](C)O4)O3)O2)C[C@H](O)[C@H]1C.[Na+] | 120 | 
CO[C@@H]1[C@@H](O)[C@H](C)[C@@](O)(CC(=O)[O-])O[C@H]1[C@H](C)[C@H]1O[C@@]2(CC[C@@](C)([C@H]3CC[C@@](C)([C@@H]4O[C@@H]([C@H]5O[C@](C)(O)[C@H](C)C[C@@H]5C)C[C@@H]4O)O3)O2)C[C@H](O)[C@H]1C.[Na+] | >50 | > 1
C#CCC(C(=O)[O-])[C@@]1(O)O[C@@H]([C@H](C)[C@H]2O[C@@]3(CC[C@@](C)([C@H]4CC[C@@](C)([C@@H]5O[C@@H]([C@H]6O[C@](C)(O)[C@H](C)C[C@@H]6C)C[C@@H]5O[C@H]5CC[C@H](OC)[C@@H](C)O5)O4)O3)C[C@H](O)[C@H]2C)[C@H](OC)[C@@H](O[C@H]2CC[C@H](OC)[C@@H](C)O2)[C@@H]1C.[Na+] (stereo in doubt; 2f) | 60 | 0.01
CO[C@@H]1[C@@H](O[C@H]2CC[C@H](OC)[C@@H](C)O2)[C@H](C)[C@@](O)(C(C)C(=O)[O-])O[C@H]1[C@H](C)[C@H]1O[C@@]2(CC[C@@](C)([C@H]3CC[C@@](C)([C@@H]4O[C@@H]([C@H]5O[C@](C)(O)[C@H](C)C[C@@H]5C)C[C@@H]4O[C@H]4CC[C@H](OC)[C@@H](C)O4)O3)O2)C[C@H](O)[C@H]1C.[Na+] (stereo partly drawn) | 7.5 | 0.03
CCC(C(=O)[O-])[C@@]1(O)O[C@@H]([C@H](C)[C@H]2O[C@@]3(CC[C@@](C)([C@H]4CC[C@@](C)([C@@H]5O[C@@H]([C@H]6O[C@](C)(O)[C@H](C)C[C@@H]6C)C[C@@H]5O[C@H]5CC[C@H](OC)[C@@H](C)O5)O4)O3)C[C@H](O)[C@H]2C)[C@H](OC)[C@@H](O[C@H]2CC[C@H](OC)[C@@H](C)O2)[C@@H]1C.[Na+] (stereo partly drawn) | 30 | 
CO[C@@H]1[C@@H](O[C@H]2CC[C@H](OC)[C@@H](C)O2)[C@H](C)[C@@](O)(CC(=O)[O-])O[C@H]1[C@H](C)[C@H]1O[C@@]2(CC[C@@](C)([C@H]3CC[C@@](C)([C@@H]4O[C@@H]([C@@H](O)[C@@H](C)C[C@@H](C)[C@@H](C)O)C[C@@H]4O[C@H]4CC[C@H](OC)[C@@H](C)O4)O3)O2)C[C@H](O)[C@H]1C.[Na+] | 80 | 0.05
CO[C@@H]1[C@@H](O[C@H]2CC[C@H](OC)[C@@H](C)O2)[C@H](C)[C@@](O)(CC(=O)[O-])O[C@H]1[C@H](C)[C@H]1O[C@@]2(CC[C@@](C)([C@H]3CC[C@@](C)([C@@H]4O[C@@H]([C@@H](O)[C@@H](C)C[C@@H](C)C(C)(C)O)C[C@@H]4O[C@H]4CC[C@H](OC)[C@@H](C)O4)O3)O2)C[C@H](O)[C@H]1C.[Na+] | >120 | 0.03
C#CCC(C(=O)[O-])[C@@]1(O)O[C@@H]([C@H](C)[C@H]2O[C@@]3(CC[C@@](C)([C@H]4CC[C@@](C)([C@@H]5O[C@@H]([C@H]6O[C@](C)(O)[C@H](C)C[C@@H]6C)C[C@@H]5O[C@H]5CC[C@H](OC)[C@@H](C)O5)O4)O3)C[C@H](O)[C@H]2C)[C@H](OC)[C@@H](O[C@H]2CC[C@H](OC)[C@@H](C)O2)[C@@H]1C.[Na+] (stereo in doubt; 2e) | >60 | 
CO[C@@H]1[C@@H](O)[C@H](C)[C@@](O)(CC(=O)[O-])O[C@H]1[C@H](C)[C@H]1O[C@@]2(CC[C@@](C)([C@H]3CC[C@@](C)([C@@H]4O[C@@H]([C@H]5O[C@](C)(O)[C@H](C)C[C@@H]5C)C[C@@H]4O[C@H]4CC[C@H](OC)[C@@H](C)O4)O3)O2)C[C@H](O)[C@H]1C.[Na+] [SEMDURAMICIN SODIUM] | 25 | 0.03
CO[C@@H]1[C@@H](O[C@H]2CC[C@H](OC)[C@@H](C)O2)[C@H](C)[C@@](O)(CC(=O)[O-])O[C@H]1[C@H](C)[C@H]1O[C@@]2(CC[C@@](C)([C@H]3CC[C@@](C)([C@@H]4O[C@@H]([C@H]5O[C@](C)(O)[C@H](C)C[C@@H]5C)C[C@@H]4O[C@H]4CC[C@H](OC)[C@@H](C)O4)O3)O2)C[C@H](O)[C@H]1C.[Na+] [IONOPHORE] | 15 | 0.03
CCCC(C(=O)[O-])[C@@]1(O)O[C@@H]([C@H](C)[C@H]2O[C@@]3(CC[C@@](C)([C@H]4CC[C@@](C)([C@@H]5O[C@@H]([C@H]6O[C@](C)(O)[C@H](C)C[C@@H]6C)C[C@@H]5O[C@H]5CC[C@H](OC)[C@@H](C)O5)O4)O3)C[C@H](O)[C@H]2C)[C@H](OC)[C@@H](O[C@H]2CC[C@H](OC)[C@@H](C)O2)[C@@H]1C.[Na+] (stereo partly drawn) | 60 | 0.01
C=CCC(C(=O)[O-])[C@@]1(O)O[C@@H]([C@H](C)[C@H]2O[C@@]3(CC[C@@](C)([C@H]4CC[C@@](C)([C@@H]5O[C@@H]([C@H]6O[C@](C)(O)[C@H](C)C[C@@H]6C)C[C@@H]5O[C@H]5CC[C@H](OC)[C@@H](C)O5)O4)O3)C[C@H](O)[C@H]2C)[C@H](OC)[C@@H](O[C@H]2CC[C@H](OC)[C@@H](C)O2)[C@@H]1C.[Na+] (stereo partly drawn) | 60 | 0.01
